{"source": "ChEMBL document CHEMBL4715838", "about": "“Novel diosgenin derivatives containing 1,3,4-oxadiazole/thiadiazole moieties as potential antitumor agents: Design, synthesis and cytotoxic evaluation” (Eur J Med Chem, 2020)", "key": {"[1]": {"test_system": "HepG2", "assay": "Cytotoxicity against human HepG2 cells assessed as reduction in cell viability measured after 48 hrs by MTT assay", "assay_type": "functional, cell-based", "details": "HepG2, 48 h", "outline": "(§1)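 Cells in DMEM with 10% FBS, penicillin/streptomycin, 37 °C, 5% CO2. Seeded at 5×10^3 per well directly into medium holding graded concentrations of sample and incubated 48 h. MTT (5 mg/mL in PBS) added for 4 h, medium replaced with DMSO, absorbance read at 492 nm. IC50 taken as the concentration giving 50% inhibition of proliferation; three replicates, means ± SD.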"}, "[2]": {"test_system": "A549", "assay": "Cytotoxicity against human A549 cells assessed as reduction in cell viability measured after 48 hrs by MTT assay", "assay_type": "functional, cell-based", "details": "A549, 48 h", "outline": "as §1"}, "[3]": {"test_system": "MCF7", "assay": "Cytotoxicity against human MCF7 cells assessed as reduction in cell viability measured after 48 hrs by MTT assay", "assay_type": "functional, cell-based", "details": "MCF7, 48 h", "outline": "as §1"}, "[4]": {"test_system": "HCT-116", "assay": "Cytotoxicity against human HCT-116 cells assessed as reduction in cell viability measured after 48 hrs by MTT assay", "assay_type": "functional, cell-based", "details": "HCT-116, 48 h", "outline": "as §1"}, "[5]": {"test_system": "GES1", "assay": "Cytotoxicity against human GES1 cells assessed as reduction in cell viability measured after 48 hrs by MTT assay", "assay_type": "cell-based", "details": "GES1, 48 h", "outline": "as §1"}, "[6]": {"test_system": "A549", "assay": "Induction of apoptosis in human A549 cells assessed as cell rounding at 15 to 30 uM measured after 48 hrs by phase contrast microscopic analysis", "assay_type": "functional, cell-based", "details": "dose 15-30 µM", "outline": "(§2)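 A549 seeded at 2×10^5 cells/well and allowed to settle 24 h. Then exposed 48 h to test compound (15 or 30 μM) or diosgenin (30 μM); controls received 0.1% DMSO. Cell shape examined by phase contrast microscopy.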"}, "[7]": {"test_system": "A549", "assay": "Induction of apoptosis in human A549 cells assessed as cell shrinkage at 15 to 30 uM measured after 48 hrs by phase contrast microscopic analysis", "assay_type": "functional, cell-based", "details": "dose 15-30 µM", "outline": "as §2"}, "[8]": {"test_system": "A549", "assay": "Induction of apoptosis in human A549 cells assessed as membrane blebbing at 15 to 30 uM measured after 48 hrs by phase contrast microscopic analysis", "assay_type": "functional, cell-based", "details": "dose 15-30 µM", "outline": "as §2"}, "[9]": {"test_system": "A549", "assay": "Induction of apoptosis in human A549 cells assessed as formation of apoptotic bodies at 15 to 30 uM measured after 48 hrs by phase contrast microscopic analysis", "assay_type": "functional, cell-based", "details": "dose 15-30 µM", "outline": "as §2"}, "[10]": {"test_system": "A549", "assay": "Induction of apoptosis in human A549 cells assessed as chromatin condensation at 15 to 30 uM measured after 48 hrs by DAPI staining based fluorescence microscopic analysis", "assay_type": "functional, cell-based", "details": "dose 15-30 µM", "outline": "(§3)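 A549 plated at 2×10^5 cells/well and grown 24 h. Treated 48 h with test compound (15 or 30 μM) or diosgenin (30 μM); vehicle control 0.1% DMSO. Fixed in 4% formaldehyde 1 h at 4 °C, stained with 5 μM DAPI for 10 min at 37 °C in the dark, and viewed by fluorescence microscopy.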"}, "[11]": {"test_system": "A549", "assay": "Induction of apoptosis in human A549 cells assessed as nuclear fragmentation at 15 to 30 uM measured after 48 hrs by DAPI staining based fluorescence microscopic analysis", "assay_type": "functional, cell-based", "details": "dose 15-30 µM", "outline": "as §3"}, "[12]": {"test_system": "A549", "assay": "Induction of apoptosis in human A549 cells assessed as early apoptotic cells at 15 uM after 48 hrs by AnnexinV-FITC/propidium iodide staining based flow cytometry analysis (reference value: 0.5 to 2.3 %)", "assay_type": "functional"}, "[13]": {"test_system": "A549", "assay": "Induction of apoptosis in human A549 cells assessed as late apoptotic cells at 15 uM after 48 hrs by AnnexinV-FITC/propidium iodide staining based flow cytometry analysis (reference value: 1 to 3.1 %)", "assay_type": "functional"}, "[14]": {"test_system": "A549", "assay": "Induction of apoptosis in human A549 cells assessed as early apoptotic cells at 30 uM after 48 hrs by AnnexinV-FITC/propidium iodide staining based flow cytometry analysis (reference value: 0.5 to 2.3 %)", "assay_type": "functional"}, "[15]": {"test_system": "A549", "assay": "Induction of apoptosis in human A549 cells assessed as late apoptotic cells at 30 uM after 48 hrs by AnnexinV-FITC/propidium iodide staining based flow cytometry analysis (reference value: 1 to 3.1 %)", "assay_type": "functional"}, "[16]": {"test_system": "A549", "assay": "Induction of apoptosis in human A549 cells assessed as increase in cleaved caspase 3 expression at 7.5 to 30 uM by Western blot analysis", "assay_type": "functional, cell-based", "details": "dose 7.5-30 µM", "outline": "(§4)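 A549 treated with compound (0, 7.5, 15, 30 μM) or diosgenin (0, 15, 30 μM), lysed in RIPA and boiled 10 min. 30 μg protein run on 10% SDS-PAGE, blotted to nitrocellulose, blocked in 5% BSA. Primary antibodies used at 1:1000, HRP secondary at 1:5000 for 2 h, ECL detection. β-actin served as loading control.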"}, "[17]": {"test_system": "A549", "assay": "Induction of apoptosis in human A549 cells assessed as increase in cleaved caspase 9 expression at 7.5 to 30 uM by Western blot analysis", "assay_type": "functional, cell-based", "details": "dose 7.5-30 µM", "outline": "as §4"}, "[18]": {"test_system": "A549", "assay": "Induction of apoptosis in human A549 cells assessed as increase in cleaved PARP expression at 7.5 to 30 uM by Western blot analysis", "assay_type": "functional, cell-based", "details": "dose 7.5-30 µM", "outline": "as §4"}, "[19]": {"test_system": "A549", "assay": "Induction of mitochondrial depolarization in human A549 cells assessed as increase in depolarized cell population measured after 48 hrs by JC1 dye based flow cytometry", "assay_type": "functional", "details": "dose 15-30 µM"}, "[20]": {"test_system": "A549", "assay": "Induction of mitochondrial depolarization in human A549 cells assessed as depolarized cell population at 15 uM measured after 48 hrs by JC1 dye based flow cytometry (reference value: 0.4%)", "assay_type": "functional"}, "[21]": {"test_system": "A549", "assay": "Induction of mitochondrial depolarization in human A549 cells assessed as depolarized cell population at 30 uM measured after 48 hrs by JC1 dye based flow cytometry (reference value: 0.4%)", "assay_type": "functional"}, "[22]": {"test_system": "A549", "assay": "Induction of apoptosis in human A549 cells assessed as increase in Bax expression by Western blot analysis", "assay_type": "functional, cell-based", "details": "dose 7.5-30 µM", "outline": "as §4"}, "[23]": {"test_system": "A549", "assay": "Induction of apoptosis in human A549 cells assessed as decrease in Bcl-2 expression by Western blot analysis", "assay_type": "functional, cell-based", "details": "dose 7.5-30 µM", "outline": "as §4"}, "[24]": {"test_system": "A549", "assay": "Induction of apoptosis in human A549 cells assessed as increase in cyto-c expression by Western blot analysis", "assay_type": "functional, cell-based", "details": "dose 7.5-30 µM", "outline": "as §4"}, "[25]": {"test_system": "HepG2", "assay": "Potency index, ratio of diosgenin IC50 to test compound IC50 for cytotoxicity against human HepG2 cells assessed as reduction in cell viability", "assay_type": "functional"}, "[26]": {"test_system": "A549", "assay": "Potency index, ratio of diosgenin IC50 to test compound IC50 for cytotoxicity against human A549 cells assessed as reduction in cell viability", "assay_type": "functional"}}, "note": "Calls of active or inactive are those of the source. The calls are words filed in the database; no cut-off is given here."}
{"smiles": "CC(=O)O[C@H]1CC[C@@]2(C)C(=CC[C@H]3[C@@H]4C[C@@H]5O[C@H](CC[C@H](C)c6nnc(-c7cccnc7)s6)[C@@H](C)[C@@H]5[C@@]4(C)CC[C@@H]32)C1", "values": [{"measurement": "IC50", "setting": "[1]", "result": 11.7, "unit": "µM"}, {"measurement": "IC50", "setting": "[2]", "result": 3.93, "unit": "µM"}, {"measurement": "IC50", "setting": "[3]", "result": "> 100", "unit": "µM"}, {"measurement": "IC50", "setting": "[4]", "result": 29.6, "unit": "µM"}, {"measurement": "IC50", "setting": "[5]", "result": 420, "unit": "µM"}, {"measurement": "Activity", "setting": "[6]", "result": "Active"}, {"measurement": "Activity", "setting": "[7]", "result": "Active"}, {"measurement": "Activity", "setting": "[8]", "result": "Active"}, {"measurement": "Activity", "setting": "[9]", "result": "Active"}, {"measurement": "Activity", "setting": "[10]", "result": "Active"}, {"measurement": "Activity", "setting": "[11]", "result": "Active"}, {"measurement": "Activity", "setting": "[12]", "result": 21, "unit": "%"}, {"measurement": "Activity", "setting": "[13]", "result": 15.1, "unit": "%"}, {"measurement": "Activity", "setting": "[14]", "result": 60, "unit": "%"}, {"measurement": "Activity", "setting": "[15]", "result": 21.3, "unit": "%"}, {"measurement": "Activity", "setting": "[16]", "result": "Active"}, {"measurement": "Activity", "setting": "[17]", "result": "Active"}, {"measurement": "Activity", "setting": "[18]", "result": "Active"}, {"measurement": "Activity", "setting": "[19]", "result": "Dose-dependent effect"}, {"measurement": "Activity", "setting": "[20]", "result": 7.5, "unit": "%"}, {"measurement": "Activity", "setting": "[21]", "result": 26, "unit": "%"}, {"measurement": "Activity", "setting": "[22]", "result": "Dose-dependent effect"}, {"measurement": "Activity", "setting": "[23]", "result": "Dose-dependent effect"}, {"measurement": "Activity", "setting": "[24]", "result": "Dose-dependent effect"}, {"measurement": "Ratio IC50", "setting": "[25]", "result": 2.9}, {"measurement": "Ratio IC50", "setting": "[26]", "result": 6.7}]}
